Compounds with a hit are over-represented: about 1.1% of the library has one in this group of screens.
Furin inh: human furin inhibitors, primary screen, biochemical, fluorescence intensity. P09958. purified furin, fluorogenic substrate cleavage. inhibition, % at 20 µM or 30 µM. actives 0.061% (n = 220,000); in the data active = inhibition above about 25%
Target sequence (P09958 108-714 limits assumed): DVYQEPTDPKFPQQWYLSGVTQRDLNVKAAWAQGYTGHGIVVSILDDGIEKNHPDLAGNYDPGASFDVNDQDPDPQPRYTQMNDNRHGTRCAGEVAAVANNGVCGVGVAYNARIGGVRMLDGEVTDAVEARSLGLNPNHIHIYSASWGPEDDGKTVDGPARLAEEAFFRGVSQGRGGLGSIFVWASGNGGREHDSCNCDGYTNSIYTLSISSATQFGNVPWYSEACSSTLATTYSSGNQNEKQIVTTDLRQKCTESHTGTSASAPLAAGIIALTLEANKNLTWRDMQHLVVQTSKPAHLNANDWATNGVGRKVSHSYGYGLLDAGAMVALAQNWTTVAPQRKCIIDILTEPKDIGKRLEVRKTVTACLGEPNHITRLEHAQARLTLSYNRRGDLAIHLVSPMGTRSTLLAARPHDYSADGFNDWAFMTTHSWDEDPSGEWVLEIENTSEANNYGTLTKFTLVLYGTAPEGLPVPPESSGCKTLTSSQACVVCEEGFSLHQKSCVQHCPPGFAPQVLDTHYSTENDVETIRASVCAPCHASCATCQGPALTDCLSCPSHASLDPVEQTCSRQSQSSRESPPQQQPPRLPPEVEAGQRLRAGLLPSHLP
p47phox inh: p47phox/p22phox peptide binding inhibitors, primary screen, biochemical, uHTS, NADPH oxidase regulatory subunit; fluorescence polarization, 2 h; inhibition, % at 24.7 µM; actives 0.53% (n = 220,000); AID 1274, 2008;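 active = inhibition above about 30%, limit read from the data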
Calpain2 inh: inhibitors of pig calpain II, primary screen, biochemical, fluorogenic peptide substrate, 1536-well. purified calpain II, 30 min. inhibition, % at 16 µM. actives 0.37% (n = 220,000). AID 1236, 2008;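 active = inhibition above about 50%, limit read from the data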
RBBP9 inh: human RBBP9 inhibitors, primary screen, biochemical, fluorescence polarization, FP-Rh probe, HTS | recombinant RBBP9 | inhibition, % at 7.94 µM | actives 0.2% (n = 220,000) | AID 1515, 2009;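 active = inhibition above the campaign mean of all tested compounds plus 3 SD, cut at about 14% in these data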
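System: RBBP9 protein / Quantity: 2.5 µM RBBP9 dispensing solution, before mixing / Also added: Serine-hydrolase probe FP-Rh, 375 nM pre-mixing / Dosing: 7.94 µM single dose, 0.794% DMSO / Timing: enzyme-compound preincubation 30 min, then probe labeling 45 min, 25 °C / Signal: FP readout at 525/598 nm / Controls: DMSO-treated enzyme wells and wells lacking RBBP9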
A number is an active result; i = inactive; nt = no result given; + = active, no number.

SMILES | Furin inh | p47phox inh | Calpain2 inh | RBBP9 inh
Cc1ccc(-c2csc(=Nc3cccnc3)n2CCCn2ccnc2)cc1C | i | i | i | i
O=c1[nH]c2ccc(S(=O)(=O)Nc3ccc(-c4nnc5n4CCCCC5)cc3)cc2o1 | i | 55.9 | i | i
O=C(O)c1cccc(NC(=S)NC(=O)c2ccc(-c3ccccc3)cc2)c1 | i | i | 70.4 | i
O=C(NCCCN1CCCCCC1)C1CC(=O)N(CCc2ccccc2)C1 (stereo not drawn) | i | 54.8 | i | i
CC(C)c1ccc(-c2noc(C3CCCN(C(=O)c4ccc(F)cc4F)C3)n2)cc1 (stereo not drawn) | i | i | 77.1 | i
CCOC(=O)c1c2c3c(cccc3[nH]c1=O)C(=O)c1ccccc1-2 | i | i | i | i
Nn1c(SCc2ccc(F)cc2)nnc1-c1ccncc1 | i | i | i | i
CCn1c(SCC(=O)Nc2ccccc2C)nnc1-c1ccccc1O | i | i | i | i
O=C(NCc1cccnc1)c1ccccc1CCc1ccccc1 | i | i | 50.0 | i
CCNC(=O)c1c(NC(=O)c2cc(-c3cc(C)ccc3O)n[nH]2)sc2c1CCCC2 | i | 52.4 | i | i
CCCCn1nc(CC(=O)NCCN(CC)CC)c2ccccc2c1=O | i | i | i | i
Cc1nc(N2CCN(c3ccccc3)CC2)nc2c1C(=O)CC(C)C2 (stereo not drawn) | i | i | 72.5 | i
O=C(NCCc1csc(-c2ccccc2)n1)c1ccc(Br)o1 | i | i | i | i
O=C1CCC(CCC(=O)N2CCCC(C(=O)c3cccc(C(F)(F)F)c3)C2)=NN1 (stereo not drawn) | i | i | i | i
CCOC(=O)c1c(CSC(=N)N)n(-c2ccc(C)cc2)c2cc(Br)c(OC(C)=O)cc12 | i | 37.4 | i | i
O=C(NC1CCCCC1)N(Cc1nc2ccccc2c(=O)[nH]1)C1CCCCC1 | i | i | i | i
CCCCN(CC)CCCNC(=S)Nc1ccc2nc3n(c(=O)c2c1)CCCCC3 | i | i | 64.8 | i
C/C(Cc1ccccc1)=N\NC(=O)CNC(=O)c1ccc(Cl)cc1Cl | i | i | i | i
O=C(NC1CCCCC1)N(Cc1nc2ccccc2c(=O)[nH]1)C1CCCC1 | i | 31.0 | i | i
CCOC(=O)N1CCN(c2ccc(C(=O)c3cccc(F)c3)cc2)CC1 | i | i | 58.0 | i
Fc1cccc(C2CCCCN2Cc2nc(C3CC3)no2)c1 (stereo not drawn) | i | i | i | i
CC(C)OC(=O)CSc1nnc(-c2ccc(Cl)cc2)n1N | i | i | i | i
CC1CN(C(=O)C2(C)CC2(Br)Br)CC(C)O1 (stereo not drawn) | i | i | i | i
Cc1cc(C)c2c(=O)[nH]c(SCC(=O)c3ccc(F)c(C)c3)nc2n1 | i | 37.6 | i | i
O=C(Nc1nc2cc(Cl)ccc2s1)C1CCCN(S(=O)(=O)c2cccc3cccnc23)C1 (stereo not drawn) | i | i | i | i
SMILES | Furin inh | p47phox inh | Calpain2 inh | RBBP9 inh
COC(=O)Oc1ccc(/C=N/NC(=O)CN(c2ccccc2Cl)S(C)(=O)=O)cc1OC | i | i | i | i
OC1C2(Cc3ccccc3)CN3CCN(C2)CC1(Cc1ccccc1)C3 (stereo not drawn) | i | nt | nt | i
O=C(CN1CCc2ccccc21)NC(=O)NCc1ccccc1 | i | i | i | i
O=C(NCCc1csc(-c2cccnc2)n1)c1ccc(Br)o1 | i | i | 99.0 | i
O=C(NCC1CC1)c1onc(CSc2ccncc2)c1C(=O)NCC1CC1 | i | i | i | nt
COc1cc(-c2[nH]ncc2CN(C)Cc2cc(C)[nH]n2)cc(OC)c1OC | i | 36.4 | i | i
Cc1onc(-c2c(Cl)cccc2Cl)c1C(=O)Nc1nc(C(C)(C)C)cs1 | i | i | i | i
CCN(CC)CCNc1ncnc2c1[nH]c1ccc(OC)cc12 | i | i | i | i
COc1cccc(NC(=S)NCCC(c2ccccc2)c2ccccc2)c1 | i | i | 56.2 | i
CCOC(=O)C1(C)NC(c2ccccc2F)C2C(=O)N(CC)C(=O)C21 (stereo not drawn) | i | i | i | i
CCCc1cc(-c2n[nH]c(=S)n2CC(C)C)cs1 | i | i | 50.3 | i
Nc1nc(Nc2cccc(Cl)c2)n[nH]1 | i | i | i | i
COC(=O)c1sccc1NC(=S)N(C)C1CCCCC1 | i | i | i | i
Fc1ccc(CSc2nc3ccccc3[nH]2)c2ccccc12 | i | i | 59.0 | i
Cc1cc(C)c2c(=O)[nH]c(SCC(=O)NCc3ccccc3)nc2n1 | i | i | i | i
N#CC1=C(N)OC2=C(CN(Cc3ccccc3)C/C2=C\c2cccnc2)C1c1cccnc1 (stereo not drawn) | i | 123.1 | i | i
COc1ccc(OC)c(NC(=O)COC(=O)CSc2ccc(Cl)cc2)c1 | i | i | 90.3 | i
Cc1cccc(NC(=O)CN2C(=O)N/C(=C/c3cc(C)n(-c4cccnc4)c3C)C2=O)c1 | i | i | 50.5 | i
CS(=O)(=O)c1ccc2nc(NC(=O)c3cc(-c4ccccc4)nn3-c3ccccc3)sc2c1 | i | i | i | i
CCC(C)NC(=O)CSc1nnc(-c2ccc(Cl)cc2)n1N (stereo not drawn) | i | 53.0 | i | i
Cc1ccc(-c2csc(N3N=C(c4ccccc4)/C(=C\c4ccc(N(C)C)cc4)C3=O)n2)cc1 | i | 51.2 | i | i
C/C(=N\NC(=O)CC(C)C)c1ccc(N2CCCCC2)cc1 | i | i | i | i
COc1ccc(NC(=O)CSc2nnc(Cn3nnc4ccccc43)n2C)cc1 | i | i | i | i
COc1cc(C2N=C(c3ccccc3)NO2)cc(Br)c1O (stereo not drawn) | i | + | i | i
CCCCN(C)C(=S)Nc1ccsc1C(=O)OC | i | 45.1 | i | i
SMILES | Furin inh | p47phox inh | Calpain2 inh | RBBP9 inh
Cc1ccccc1-n1c(SCC(=O)NC(N)=O)nc2sc(-c3ccccc3)cc2c1=O | i | i | i | i
CCn1c(SCC(=O)Nc2cc(F)ccc2C)nnc1-c1ccccc1O | 32.2 | i | i | i
Cc1ccc2[nH]c(=O)c(CN(CCCN(C)C)C(=S)NCCc3ccccc3)cc2c1 | i | i | i | i
COc1cc(OC)c(C2CC(=O)N3CN(c4ccccc4C)CSC3=C2C#N)cc1OC (stereo not drawn) | i | 47.3 | i | i
Cc1cc(NC(=O)CSc2nnc(-c3ccncc3)n2N)ccc1Br | i | i | 137.5 | i
COc1ccccc1OCCNC(=O)Cc1ccc(Cl)c(Cl)c1 | i | i | i | i
O=C(NCCN1CCCCC1)c1ccc(Oc2cc(Cl)cc(Cl)c2)o1 | i | 30.4 | i | i
COc1ccc2nc(-c3ccco3)c(-c3ccco3)nc2c1 | i | i | i | i
O=c1cc(CSc2nc3ccccc3[nH]2)c2ccccc2[nH]1 | i | i | i | i
O=c1c2c(-c3ccccc3)csc2ncn1/N=C/c1ccc(O)c([N+](=O)[O-])c1 | i | nt | 55.6 | i
O=C(CNC(=S)N(CCCN1CCOCC1)Cc1cccs1)NC1CCCC1 | i | 34.6 | i | i
S=C(NCCCN1CCOCC1)NCCCN1CCOCC1 | i | i | i | i

Compound activity as filed in PubChem BioAssay.
